Reference: ChEMBL document CHEMBL1147907, “Structure-based discovery of new small molecule inhibitors of low molecular weight protein tyrosine phosphatase” (Eur J Med Chem, 2007)
Active and inactive are the calls of the source. The calls are words filed in the database; no cut-off is given here.

What follows are compounds tested against T1, Low molecular weight phosphotyrosine protein phosphatase (Bos taurus) (UniProt P11064) (assay: (§1) Inhibition of bovine low molecular weight PTP expressed in Escherichia coli […] cells).
T1 sequence (whole entry): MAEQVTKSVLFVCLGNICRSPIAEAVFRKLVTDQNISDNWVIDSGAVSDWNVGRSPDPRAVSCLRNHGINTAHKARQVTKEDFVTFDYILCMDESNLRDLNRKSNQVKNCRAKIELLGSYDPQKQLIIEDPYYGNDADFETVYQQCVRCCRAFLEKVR
Method in brief: (§2)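 Enzyme held at 10 nM; p-nitrophenyl phosphate substrate at five final concentrations (0.4, 0.8, 1.2, 1.6, 2.0 mM) against four to five inhibitor concentrations; inhibitors kept as 100 mM DMSO stocks. Run at 37 °C in 40 mM sodium acetate pH 5.0, 150 mM NaCl, 1 mM TCEP. p-Nitrophenolate release read at 405 nm; competitive Ki derived.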

Row | SMILES | Activity
1 | CCCOc1ccc(N2C(=O)CC(N3CCC(C(=O)O)CC3)C2=O)cc1 (centres undefined) | inactive
2 | Cc1ccc(N2C(=O)CC(N3CCC(C(=O)O)CC3)C2=O)cc1 (centres undefined) | inactive
3 | Cc1ccc2nc(-c3cccnc3)cc(C(=O)Nc3ccc(CC(=O)O)cc3)c2c1 | inactive
4 | O=C(O)COc1ccc2c(c1)C(=O)CC1(CCCCC1)O2 | inactive
5 | CS(=O)(=O)N1CCN(C2=C(Cl)C(=O)c3ccccc3C2=O)CC1 | inactive
6 | O=[N+]([O-])c1ccc(C2=Nn3c(nnc3-c3ccccc3)SC2)cc1 | inactive
7 | O=C(O)c1ccc2c(c1)C1C=CCC1C(C(=O)O)N2 (centres undefined) | inactive
8 | COc1ccc(CN2CCN(S(C)(=O)=O)CC2)cc1OC | inactive
9 | O=C(O)C1CSC(c2cc(Br)ccc2O)N1 (centres undefined) | inactive
10 | O=C(O)C1CC(=O)N(C2CCCCCC2)C1 (centres undefined) | inactive
11 | Cc1cc[n+](CCCS(=O)(=O)O)c2ccccc12 | inactive
12 | O=C(O)C1CCC(CNCc2ccncc2)CC1 (centres undefined) | inactive
13 | Cc1cc(C(=S)N2CCOCC2)c(C)n1-c1ccc(C(=O)O)cc1 | inactive
14 | O=C(O)CC(O)c1nc2ccccc2[nH]1 (centres undefined) | inactive
15 | O=C(O)c1ccc2c(c1)c1c3n2CCNC3CCC1 (centres undefined) | inactive
16 | O=C(O)c1ccc(C2(c3ccc(C(=O)O)cc3)OC(=O)c3ccccc32)cc1 | inactive
17 | CS(=O)(=O)N1CCCC(C(=O)NCc2ccccc2Cl)C1 (centres undefined) | inactive
18 | O=C(O)C1CCN(S(=O)(=O)c2cccc3nsnc23)CC1 | inactive

Each compound was assayed against T2, Low molecular weight phosphotyrosine protein phosphatase (Bos taurus, UniProt P11064) (assay: as §1).
T2 sequence (P11064 whole entry): T1 sequence (whole entry)
Method in brief: as §2

Row | SMILES | Ki [µM]
19 | O=C(O)c1ccc2[nH]c3c(c2c1)CSCC3 | 240
20 | O=C(O)CCC(=O)N1N=C(c2ccccc2)CC1c1ccccc1F (centres undefined) | > 1000
21 | Cn1c(=O)oc2cc(S(=O)(=O)N3CCC(C(=O)O)CC3)ccc21 | > 1000
22 | O=C(O)c1ccc2[nH]c3c(c2c1)CCCC3 | > 1000
23 | O=C(O)c1ccc2c(c1)C1C=CCC1C(c1cccnc1)N2 (centres undefined) | > 1000
24 | O=C(O)c1ccc2c(c1)C1C=CCC1C(c1ccccc1C(F)(F)F)N2 (centres undefined) | 50
25 | O=C(O)CCC(=O)N1CCc2cc(S(=O)(=O)NCc3cccs3)ccc21 | > 1000
26 | CCn1c2c(c3cc(C(=O)O)ccc31)CCCC2=O | 610
27 | O=C(O)c1ccc2c(c1)C1C=CCC1C(c1ccccc1)N2 (centres undefined) | > 1000
28 | O=C(O)Cc1ccc(C2C(=O)C3SC=CC3NC2=S)cc1 (centres undefined) | 880
29 | O=C(O)Cc1ccc2c(c1)[nH]c1ccc(Br)cc12 | 60
30 | O=C1N=C(Cc2cccn2-c2ccc(C(=O)O)cc2)C(=O)N1 | 11
31 | O=C(O)c1ccc2c(c1)C1C=CCC1C(c1cccc(Br)c1)N2 (centres undefined) | 9
32 | CCn1c2ccc(CC(=O)O)cc2c2cc(CC(=O)O)ccc21 | 170
33 | O=C(O)c1ccc(C2Nc3c(F)cc(F)cc3C3C=CCC32)cc1 (centres undefined) | 910
34 | O=C(O)c1ccc(-n2nc(C(F)(F)F)c3c2CCCC3)cc1 | > 1000
